Results published in ChEMBL document CHEMBL4346654 (Eur J Med Chem, 2019).
≈ marks a conversion by molar mass, not a printed value.

How the values were obtained:
Format in all cases: functional
Staphylococcus aureus [1] = assay: Antibacterial activity against MLS-resistant Staphylococcus aureus PU 32 expressing inducible ermA gene assessed as reduction in microbial growth by CLSI based two-fold broth dilution method
Streptococcus pneumoniae [2] = assay: Antibacterial activity against erythromycin-susceptible Streptococcus pneumoniae ATCC49619 assessed as reduction in microbial growth by CLSI based two-fold broth dilution method
Streptococcus pneumoniae [3] = assay: Bactericidal activity against erythromycin-susceptible Streptococcus pneumoniae ATCC49619 pretreated followed by subculture in absence of compound measured after 24 hrs
Outline: (§1)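 Isolates were identified by 16S rDNA sequencing. MIC was determined by CLSI-recommended two-fold broth dilution. For MBC, samples from 1–8 fold MIC were transferred to culture medium and subcultured for 24 h without antibiotic.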

Haemophilus influenzae [4] = assay: Antibacterial activity against azithromycin-susceptible Haemophilus influenzae ATCC 49247 assessed as reduction in microbial growth by CLSI based two-fold broth dilution method
Streptococcus pneumoniae [5] = assay: Selectivity ratio of MBC to MIC for erythromycin-susceptible Streptococcus pneumoniae ATCC49619; outline: as §1
Streptococcus pneumoniae [6] = assay: Antibacterial activity against Streptococcus pneumoniae 07P390 expressing constitutive ermB gene assessed as reduction in microbial growth by CLSI based two-fold broth dilution method
Streptococcus pneumoniae [7] = assay: Antibacterial activity against penicillin-susceptible Streptococcus pneumoniae PU 09 expressing mef gene assessed as reduction in microbial growth by CLSI based two-fold broth dilution method
Streptococcus pneumoniae [8] = assay: Bactericidal activity against penicillin-susceptible Streptococcus pneumoniae PU 09 expressing mef gene pretreated followed by subculture in absence of compound measured after 24 hrs; outline: as §1
Streptococcus pneumoniae [9] = assay: Selectivity ratio of MBC to MIC for penicillin-susceptible Streptococcus pneumoniae PU 09 expressing mef gene; outline: as §1
Haemophilus influenzae [10] = assay: Bactericidal activity against azithromycin-susceptible Haemophilus influenzae ATCC 49247 pretreated followed by subculture in absence of compound measured after 24 hrs; outline: as §1
Haemophilus influenzae [11] = assay: Selectivity ratio of MBC to MIC for azithromycin-susceptible Haemophilus influenzae ATCC 49247; outline: as §1
Streptococcus pyogenes [12] = assay: Antibacterial activity against MLS-resistant Streptococcus pyogenes 01-968 expressing inducible ermB gene assessed as reduction in microbial growth by CLSI based two-fold broth dilution method
Streptococcus pyogenes [13] = assay: Bactericidal activity against MLS-resistant Streptococcus pyogenes 01-968 expressing inducible ermB gene pretreated followed by subculture in absence of compound measured after 24 hrs
Outline: (§2)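 MBC assay. Following MIC determination by CLSI standard two-fold broth dilution, samples at 1–8 fold MIC were transferred to fresh culture medium. They were subcultured for 24 h without antibiotic. Isolates were identified by 16S rDNA sequencing. S. aureus ATCC 29213 was used as a control strain.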

Streptococcus pyogenes [14] = assay: Selectivity ratio of MBC to MIC for MLS-resistant Streptococcus pyogenes 01-968 expressing inducible ermB gene
Outline: (§3)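 MBC/MIC ratio. MIC was measured by CLSI standard two-fold broth dilution. MBC was measured by transferring samples at 1–8 fold MIC to culture medium and subculturing for 24 h without antibiotic. Isolates were identified by 16S rDNA sequencing.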

Staphylococcus aureus [15] = assay: Bactericidal activity against MLS/methicillin-resistant Staphylococcus aureus PU 32 expressing inducible ermA gene pretreated followed by subculture in absence of compound measured after 24 hrs; outline: as §2
Staphylococcus aureus [16] = assay: Selectivity ratio of MBC to MIC for MLS/methicillin-resistant Staphylococcus aureus PU 32 expressing inducible ermA gene; outline: as §3
Staphylococcus aureus [17] = assay: Antibacterial activity against MLS-resistant Staphylococcus aureus PU 20 expressing constitutive ermC gene assessed as reduction in microbial growth by CLSI based two-fold broth dilution method
Staphylococcus aureus [18] = assay: Bactericidal activity against MLS-resistant Staphylococcus aureus PU 20 expressing constitutive ermC gene pretreated followed by subculture in absence of compound measured after 24 hrs; outline: as §2
Streptococcus pneumoniae [19] = assay: Bactericidal activity against Streptococcus pneumoniae 07P390 expressing constitutive ermB gene pretreated followed by subculture in absence of compound measured after 24 hrs; outline: as §1

SMILES	MIC (Staphylococcus aureus [1]) [µg/mL]	MIC (Streptococcus pneumoniae [2]) [µg/mL]	MBC (Streptococcus pneumoniae [3]) [µg/mL]	MIC (Haemophilus influenzae [4]) [µg/mL]	Selectivity ratio (Streptococcus pneumoniae [5])	MIC (Streptococcus pneumoniae [6]) [µg/mL]	MIC (Streptococcus pneumoniae [7]) [µg/mL]	MBC (Streptococcus pneumoniae [8]) [µg/mL]	Selectivity ratio (Streptococcus pneumoniae [9])	MBC (Haemophilus influenzae [10]) [µg/mL]	Selectivity ratio (Haemophilus influenzae [11])	MIC (Streptococcus pyogenes [12]) [µg/mL]	MBC (Streptococcus pyogenes [13]) [µg/mL]	Selectivity ratio (Streptococcus pyogenes [14])	MBC (Staphylococcus aureus [15]) [µg/mL]	Selectivity ratio (Staphylococcus aureus [16])	MIC (Staphylococcus aureus [17]) [µg/mL]	MBC (Staphylococcus aureus [18]) [µg/mL]	MBC (Streptococcus pneumoniae [19]) [µg/mL]
CC[C@H]1OC(=O)[C@@](C)(F)C(=O)[C@H](C)[C@@H](O[C@@H]2O[C@H](C)C[C@H](N(C)C)[C@H]2O)[C@](C)(OC)C[C@@H](C)/C(=N\OC/C=C/c2cncc(N)c2)[C@H](C)[C@H]2OC(=O)O[C@@]21C	0.5	0.125	0.125 (≈ 0.16 µM)	8	1	> 32	1	1 (≈ 1.28 µM)	1	16 (≈ 20.5 µM)	2	0.031	> 0.25	>8	> 4	>8	256	> 256	
CC[C@H]1OC(=O)[C@@](C)(F)C(=O)[C@H](C)[C@@H](O[C@@H]2O[C@H](C)C[C@H](N(C)C)[C@H]2O)[C@](C)(OC)C[C@@H](C)/C(=N\OC/C=C/c2ccc3ncc(C(=O)O)cc3c2)[C@H](C)[C@H]2OC(=O)O[C@@]21C	4	1	2 (≈ 2.33 µM)	32	2	32	16	32 (≈ 37.3 µM)	2	64 (≈ 74.6 µM)	2	0.062	> 0.5	>8	> 32	>8	> 256		> 32
CC[C@H]1OC(=O)[C@@](C)(F)C(=O)[C@H](C)[C@@H](O[C@@H]2O[C@H](C)C[C@H](N(C)C)[C@H]2O)[C@](C)(OC)C[C@@H](C)/C(=N\OCC#Cc2cncc(N)c2)[C@H](C)[C@H]2OC(=O)O[C@@]21C	0.5	0.25	0.5 (≈ 0.644 µM)	16	2	> 32	4	4 (≈ 5.15 µM)	1	32 (≈ 41.2 µM)	2	0.062	> 0.5	>8	> 4	>8	> 256		
CC[C@H]1OC(=O)[C@@](C)(F)C(=O)[C@H](C)[C@@H](O[C@@H]2O[C@H](C)C[C@H](N(C)C)[C@H]2O)[C@](C)(OC)C[C@@H](C)/C(=N\OCC#Cc2cncc(C(N)=O)c2)[C@H](C)[C@H]2OC(=O)O[C@@]21C	1	0.25	1 (≈ 1.24 µM)	16	4	> 32	2	2 (≈ 2.48 µM)	1	32 (≈ 39.8 µM)	2	0.125	> 1	>8	> 8	>8	> 256		
CC[C@H]1OC(=O)[C@@](C)(F)C(=O)[C@H](C)[C@@H](O[C@@H]2O[C@H](C)C[C@H](N(C)C)[C@H]2O)[C@](C)(OC)C[C@@H](C)/C(=N\OC/C=C/c2cncc(C(=O)O)c2)[C@H](C)[C@H]2OC(=O)O[C@@]21C	8	0.25	0.5 (≈ 0.619 µM)	32	2	> 32	8	16 (≈ 19.8 µM)	2	32 (≈ 39.6 µM)	1	0.5	> 4	>8	> 64	>8	> 256		
CC[C@H]1OC(=O)[C@@](C)(F)C(=O)[C@H](C)[C@@H](O[C@@H]2O[C@H](C)C[C@H](N(C)C)[C@H]2O)[C@](C)(OC)C[C@@H](C)/C(=N\OCC#Cc2cncc(NC(C)=O)c2)[C@H](C)[C@H]2OC(=O)O[C@@]21C	1	0.062	0.25 (≈ 0.305 µM)	8	4	> 32	4	4 (≈ 4.88 µM)	1	16 (≈ 19.5 µM)	2	0.125	> 1	>8	> 8	>8	> 256		
CC[C@H]1OC(=O)[C@H](C)[C@@H](O[C@H]2C[C@@](C)(OC)[C@@H](O)[C@H](C)O2)[C@H](C)[C@@H](O[C@@H]2O[C@H](C)C[C@H](N(C)C)[C@H]2O)[C@](C)(OC)C[C@@H](C)C(=O)[C@H](C)[C@@H](O)[C@]1(C)O [CLARITHROMYCIN]	32	0.062	0.25 (≈ 0.334 µM)	4	4	> 32	4	32 (≈ 42.8 µM)	8	8 (≈ 10.7 µM)	2	8	> 64	>8	> 256	>8	> 256		
